Reference: ChEMBL document CHEMBL1154674, “Synthesis and evaluation of three 18F-labeled aminophenylbenzothiazoles as amyloid imaging agents” (J Med Chem, 2009)
Each block holds one compound with its values, some of them ahead of it.

How the values were obtained:
Assay type in all cases: ADME, organism-based, Macaca mulatta
[1] = Drug level in normal rhesus monkey frontal cortex assessed as standard uptake value at 81.2 MBq, iv after 17.5 mins by microPET; settings: in vivo
[2] = Drug level in normal rhesus monkey cerebellum assessed as standard uptake value at 81.2 MBq, iv after 0.5 mins by microPET; settings: in vivo
In short: (§1)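 One normal rhesus monkey, each tracer given iv via the vena saphena (81.2, 96.3 or 109.4 MBq), with 1 day between tracer injections. Dynamic brain μPET over 180 min used frames of 5 × 60 s, 5 × 120 s, 9 × 300 s and 12 × 600 s. Images were reconstructed by filtered back projection with a RAMP filter. Regional time-activity curves were expressed as SUV.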

[3] = Drug level in normal rhesus monkey parietal cortex assessed as standard uptake value at 81.2 MBq, iv after 155 mins by microPET; settings: in vivo
[4] = Drug level in normal rhesus monkey parietal cortex assessed as standard uptake value at 81.2 MBq, iv after 2.5 mins by microPET; settings: in vivo
[5] = Drug level in normal rhesus monkey parietal cortex assessed as standard uptake value at 81.2 MBq, iv after 6 mins by microPET; settings: in vivo, 0.1 h
[6] = Drug level in normal rhesus monkey thalamus assessed as standard uptake value at 81.2 MBq, iv after 115 mins by microPET; settings: in vivo
[7] = Drug level in normal rhesus monkey cerebellum assessed as standard uptake value at 81.2 MBq, iv after 4.5 mins by microPET; settings: in vivo, 0.075 h; in short: as §1
[8] = Drug level in normal rhesus monkey thalamus assessed as standard uptake value at 81.2 MBq, iv after 57.5 mins by microPET; settings: in vivo
[9] = Drug level in normal rhesus monkey cerebellum assessed as standard uptake value at 96.3 MBq, iv after 85 mins by microPET; settings: in vivo; in short: as §1
[10] = Drug level in normal rhesus monkey pons assessed as standard uptake value at 96.3 MBq, iv after 17.5 mins by microPET; settings: in vivo
[11] = Drug level in normal rhesus monkey white matter assessed as standard uptake value at 96.3 MBq, iv after 22.5 mins by microPET; settings: in vivo, 0.375 h
[12] = Drug level in normal rhesus monkey pons assessed as standard uptake value at 96.3 MBq, iv after 85 mins by microPET; settings: in vivo
[13] = Drug level in normal rhesus monkey parietal cortex assessed as standard uptake value at 96.3 MBq, iv after 6 mins by microPET; settings: in vivo, 0.1 h
[14] = Drug level in normal rhesus monkey parietal cortex assessed as standard uptake value at 96.3 MBq, iv after 47.5 mins by microPET; settings: in vivo
[15] = Drug level in normal rhesus monkey cerebellum assessed as standard uptake value at 96.3 MBq, iv after 52.5 mins by microPET; settings: in vivo, 0.875 h; in short: as §1
[16] = Drug level in normal rhesus monkey frontal cortex assessed as standard uptake value at 109.4 MBq, iv after 9.5 mins by microPET; settings: in vivo
[17] = Drug level in normal rhesus monkey frontal cortex assessed as standard uptake value at 109.4 MBq, iv after 0.625 mins by microPET; settings: in vivo, 38 s
[18] = Drug level in normal rhesus monkey parietal cortex assessed as standard uptake value at 109.4 MBq, iv after 15.5 mins by microPET; settings: in vivo
[19] = Drug level in normal rhesus monkey parietal cortex assessed as standard uptake value at 109.4 MBq, iv after 32.5 mins by microPET; settings: in vivo
[20] = Drug level in normal rhesus monkey thalamus assessed as standard uptake value at 109.4 MBq, iv after 0.375 mins by microPET; settings: in vivo, 22 s
[21] = Drug level in normal rhesus monkey cerebellum assessed as standard uptake value at 109.4 MBq, iv after 105 mins by microPET; settings: in vivo, 1.75 h
[22] = Drug level in normal rhesus monkey frontal cortex assessed as standard uptake value at 109.4 MBq, iv after 63 mins by microPET; settings: in vivo, 1.05 h
[23] = Drug level in normal rhesus monkey cerebellum assessed as standard uptake value at 109.4 MBq, iv after 0.875 mins by microPET; settings: in vivo, 52 s
[24] = Drug level in normal rhesus monkey cerebellum assessed as standard uptake value at 109.4 MBq, iv after 75 mins by microPET; settings: in vivo, 1.25 h
In short: (§2)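 One normal rhesus monkey received each tracer via the vena saphena, with 1 day between injections. Dynamic μPET ran 180 min for 18F tracers (5×60 s, 5×120 s, 9×300 s, 12×600 s) and 90 min for the 11C tracer (5×60 s, 5×120 s, 9×300 s, 3×600 s). Filtered back-projection reconstruction (RAMP filter) was used. Time-activity curves were drawn to give regional SUV.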

[25] = Drug level in normal rhesus monkey parietal cortex assessed as standard uptake value at 152.9 MBq, iv after 6 mins by microPET; settings: in vivo, 0.1 h
[26] = Drug level in normal rhesus monkey parietal cortex assessed as standard uptake value at 152.9 MBq, iv after 57.5 mins by microPET; settings: in vivo
[27] = Drug level in normal rhesus monkey pons assessed as standard uptake value at 152.9 MBq, iv after 8 mins by microPET; settings: in vivo
[28] = Drug level in normal rhesus monkey parietal cortex assessed as standard uptake value at 152.9 MBq, iv after 42.5 mins by microPET; settings: in vivo
[29] = Drug level in normal rhesus monkey cerebellum assessed as standard uptake value at 152.9 MBq, iv after 12 mins by microPET; settings: in vivo, 0.2 h; in short: as §2
[30] = Drug level in normal rhesus monkey white matter assessed as standard uptake value at 152.9 MBq, iv after 57.5 mins by microPET; settings: in vivo
[31] = Drug level in normal rhesus monkey cerebellum assessed as standard uptake value at 152.9 MBq, iv after 75 mins by microPET; settings: in vivo, 1.25 h
In short: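 Single normal rhesus monkey; tracer given iv via the vena saphena, 1 day apart from the other tracer injections. Dynamic μPET ran 90 min (5×60 s, 5×120 s, 9×300 s, 3×600 s). Images were reconstructed by filtered back projection with a RAMP filter. Regional time-activity curves were expressed as SUV.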

[32] = Drug level in normal rhesus monkey cerebellum assessed as standard uptake value at 152.9 MBq, iv after 1.5 mins by microPET; settings: in vivo, 0.025 h; in short: as §2
[33] = Drug level in normal rhesus monkey cerebellum assessed as standard uptake value at 152.9 MBq, iv after 85 mins by microPET; settings: in vivo
In short: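 One normal rhesus monkey, tracer given iv via the vena saphena (152.9 MBq), with at least 1 day between tracer injections. Dynamic brain μPET over 90 min used frames of 5 × 60 s, 5 × 120 s, 9 × 300 s and 3 × 600 s. Images were reconstructed by filtered back projection with a RAMP filter. Regional time-activity curves were expressed as SUV.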

[34] = Drug level in normal rhesus monkey pons assessed as standard uptake value at 152.9 MBq, iv after 10 mins by microPET; settings: in vivo
[35] = Drug level in normal rhesus monkey pons assessed as standard uptake value at 152.9 MBq, iv after 4.5 mins by microPET; settings: in vivo, 0.075 h

SUV [1]: 5.789 | SUV [2]: 0.735 | SUV [3]: 2.662 | SUV [4]: 4.252 | SUV [5]: 4.972 | SUV [6]: 5.209 | SUV [7]: 2.964 | SUV [8]: 5.552
Compound: CNc1ccc2nc(-c3ccc([18F])cc3)sc2c1

SUV [9]: 1.03 | SUV [10]: 1.51 | SUV [11]: 1.3 | SUV [12]: 2.06 | SUV [13]: 2.16 | SUV [14]: 1.72 | SUV [15]: 1.25
Compound: CN(C)c1ccc2nc(-c3ccc([18F])cc3)sc2c1

SUV [16]: 5.43 | SUV [17]: 1.15 | SUV [18]: 5.1 | SUV [19]: 4.8 | SUV [20]: 0.41 | SUV [21]: 2.5 | SUV [22]: 4.56 | SUV [23]: 3.51 | SUV [24]: 2.92
Compound: Nc1ccc2nc(-c3ccc([18F])cc3)sc2c1

SUV [25]: 2.16 | SUV [26]: 0.742 | SUV [27]: 2.153 | SUV [28]: 0.906 | SUV [29]: 2.252 | SUV [30]: 0.957 | SUV [31]: 0.665 | SUV [32]: 0.677 | SUV [33]: 0.685 | SUV [34]: 2.036 | SUV [35]: 2.008
Compound: [11CH3]Nc1ccc(-c2nc3ccc(O)cc3s2)cc1 [PITTSBURGH COMPOUND B]
